Reference: ChEMBL document CHEMBL4004806, “Cyclocurcumin, an Antivasoconstrictive Constituent of Curcuma longa (Turmeric)” (J Nat Prod, 2017)

Assays:
[1] = molecular target: T1, Voltage-gated L-type calcium channel (Rattus norvegicus, UniProt P22002+Q02485+P27732); assay: Inhibition of L-type calcium channel in Sprague-Dawley rat aortic rings assessed as reduction in phenylephrine-induced vasoconstriction at 25 uM preincubated with aortic rings followed by phenylephrine addition
In short: (§1)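 Rat aortic rings in organ baths of Krebs-Ringer (pH 7.4, 95% O2/5% CO2, 37 °C) pretreated with compound. Contraction was then started by cumulative phenylephrine, serotonin or 60 mM K+. Isometric tension recorded by force transducer and expressed as percent of a prior 90 mM K+ contraction. Mean ± SEM, ≥3 independent experiments, ANOVA/Duncan or t test.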

[2] = molecular target: T1, Voltage-gated L-type calcium channel; assay: Irreversible inhibition of 5-HT activated L-type calcium channel-mediated vasoconstriction in Sprague-Dawley rat aortic rings at 15 uM preincubated with aortic rings followed by 5-HT addition and subsequent compound wash out measured after 4 hrs
In short: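 Rat aortic rings in organ baths of Krebs-Ringer solution (pH 7.4, 37 °C, gassed with 95% O2/5% CO2). Rings were pretreated with compound, then contracted with 5-HT (reading I). Buffer was washed out, and 5-HT contraction was re-measured 4 h later (reading II). Isometric tension was recorded and expressed as percent of the 90 mM K+ contraction. Mean ± SEM, ≥3 independent experiments.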

[3] = molecular target: T1, Voltage-gated L-type calcium channel; assay: Inhibition of 60 mM K+ activated L-type calcium channel-mediated vasoconstriction in Sprague-Dawley rat aortic rings preincubated followed by 60 mM K+ addition; in short: as §1
Aorta [4] = assay: Cytotoxicity against Sprague-Dawley rat aortic rings assessed as non-specific tissue damage at 5 to 25 uM after 30 mins by LDH release assay; type: tissue-based; details: 0.5 h
In short: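 Aortic rings exposed to compound for 30 min, then medium aliquots collected. Aliquot incubated in Tris-EDTA-NADH buffer (0.17 mM β-NADH, pH 7.4) for 10 min at 37 °C. Prewarmed 14 mM pyruvate added, and the fall in A340 was followed for 1 min as LDH activity. Mean ± SEM, ≥3 independent experiments.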

[5] = molecular target: T1, Voltage-gated L-type calcium channel; assay: Inhibition of L-type calcium channel in Sprague-Dawley rat aortic rings assessed as reduction in phenylephrine-induced vasoconstriction preincubated with aortic rings followed by phenylephrine addition; in short: as §1
[6] = molecular target: T1, Voltage-gated L-type calcium channel; assay: Inhibition of L-type calcium channel in Sprague-Dawley rat aortic rings assessed as reduction in 5-HT-induced vasoconstriction at 5 to 25 uM preincubated with aortic rings followed by 5-HT addition; in short: as §1
[7] = molecular target: T1, Voltage-gated L-type calcium channel; assay: Inhibition of L-type calcium channel in endothelium-denuded Sprague-Dawley rat aortic rings assessed as reduction in 5-HT-induced vasoconstriction at 5 to 25 uM preincubated with aortic rings followed by 5-HT addition; in short: as §1
[8] = molecular target: T1, Voltage-gated L-type calcium channel; assay: Inhibition of L-type calcium channel in Sprague-Dawley rat primary VSMC assessed as reduction in 5-HT-induced MLC phosphorylation preincubated for 30 mins followed by 5-HT addition measured after 10 mins by Western blot method
In short: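 Primary VSMCs were released from rat aorta with collagenase and elastase. Cells pretreated with compound for 30 min, then stimulated with 10−5 M serotonin for 10 min. Lysed in RIPA with protease/phosphatase inhibitors, and pMLC and total MLC detected by SDS-PAGE Western blot with chemiluminescent imaging. Mean ± SEM, ≥3 experiments.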

[9] = molecular target: T1, Voltage-gated L-type calcium channel; assay: Inhibition of L-type calcium channel in Sprague-Dawley rat primary VSMC assessed as reduction in 5-HT-induced calcium influx preincubated for 30 mins followed by 5-HT addition by Fura-2-AM dye based confocal microscopic method
In short: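 Enzymatically isolated rat aortic VSMCs on coverslips pretreated with compound for 30 min. Cells loaded 60 min with 1 μM fura-2/AM in PSS (pH 7.4) with 1% BSA, then superfused with PSS at 2 mL/min at 33 °C. Serotonin-evoked calcium rise imaged by 40× oil-objective fluorescence microscopy. Mean ± SEM, ≥3 experiments.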

[10] = molecular target: T1, Voltage-gated L-type calcium channel; assay: Inhibition of L-type calcium channel in Sprague-Dawley rat aortic rings assessed as reduction in Bay K8644-induced vasoconstriction preincubated with aortic rings followed by Bay K8644 addition
In short: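 Aortic rings in organ baths (37 °C, 95% O2/5% CO2) pretreated with compound. Contraction was elicited by Bay K8644 (10−6 M) in 15 mM K+ buffer, pH 7.4, containing 0.026 mM EDTA. Tension expressed as percent of a prior 90 mM K+ response. Mean ± SEM, ≥3 independent experiments.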

[11] = molecular target: T1, Voltage-gated L-type calcium channel; assay: Reversible inhibition of 5-HT activated L-type calcium channel-mediated vasoconstriction in Sprague-Dawley rat aortic rings at 25 uM preincubated with aortic rings followed by 5-HT addition and subsequent compound wash out measured after 4 hrs
In short: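 Organ-bath aortic rings (Krebs-Ringer, 37 °C) treated with compound, and a 5-HT contraction recorded. Buffer was washed out and the 5-HT contraction measured again 4 h later. Tension expressed relative to a 90 mM K+ response. Mean ± SEM, ≥3 independent experiments.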

Aorta [12] = assay: Cytotoxicity against Sprague-Dawley rat aortic rings assessed as non-specific tissue damage after 24 hrs by TUNEL assay; type: tissue-based
In short: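 Aortic rings kept in MEM with 100 U/mL penicillin and 100 μg/mL streptomycin, exposed to compound or vehicle for 24 h at 37 °C in 95% air/5% CO2. Sections quenched with 0.3% H2O2, digested with 20 μg/mL Proteinase K, TdT-labelled with digoxigenin-dUTP for 1 h at 37 °C. Detection by HRP anti-digoxigenin (30 min, room temperature) and DAB, hematoxylin counterstain. Mean ± SEM, ≥3 independent experiments.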

SMILES: COc1cc(/C=C/C(=O)CC(=O)/C=C/c2ccc(O)cc2)ccc1O
- inhibition (INH) [1]: Active

SMILES: C[As](O)O
- inhibition (INH) [2]: Active

SMILES: COc1cc(/C=C/C2=CC(=O)CC(c3ccc(O)c(OC)c3)O2)ccc1O (configuration not stated)
- IC50 [3]: 18.5 µM
- inhibition (INH) ([3]; rat): Dose-dependent effect
- Activity (Aorta [4]): Non-Toxic
- inhibition (INH) [1]: Active
- IC50 [5]: 14.9 µM
- pA2 [5]: 5.2
- inhibition (INH) ([5]; rat): Dose-dependent effect
- inhibition (INH) [6]: Active
- inhibition (INH) [7]: Active
- inhibition (INH) [8]: Active
- inhibition (INH) [9]: Dose-dependent effect
- IC50 [10]: 13.5 µM
- inhibition (INH) [11]: Active
- Activity (Aorta [12]): Non-Toxic

SMILES: COc1cc(/C=C/C(=O)CC(=O)/C=C/c2ccc(O)c(OC)c2)ccc1O [CURCUMIN]
- IC50 [5]: > 100 µM
